The source of these data is ChEMBL document CHEMBL4152279, “Synthesis, cytotoxic evaluation and target identification of thieno[2,3-d]pyrimidine derivatives with a dithiocarbamate side chain at C2 position” (Eur J Med Chem, 2018).

Assay [1] has as its system A549. Kind of assay: Cell cycle arrest in human A549 cells assessed as accumulation at S phase at 0.1 uM after 24 hrs by propidium iodide staining based flow cytometry (reference value: 32.37 +/- 1.23%). The class given is functional.
Assay [2] concerns A549. Kind of assay: Cell cycle arrest in human A549 cells assessed as accumulation at G2/M phase at 0.1 uM after 24 hrs by propidium iodide staining based flow cytometry (reference value: 20.95 +/- 0.8%). The class given is functional.
Assay [3] relates to A549. Kind of assay: Cell cycle arrest in human A549 cells assessed as accumulation at G0/G1 phase at 0.1 uM after 24 hrs by propidium iodide staining based flow cytometry (reference value: 46.39 +/- 1.75%). The class given is functional. A general note: In flow cytometry, cells or beads pass a laser one at a time.
In assay [4] the test system is A549. Kind of assay: Antiproliferative activity against human A549 cells after 72 hrs by MTS assay. Type of assay: functional, cell-based. Particulars: A549, 72 h. In outline:
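MTS read-out (CellTiter 96 AQueous One) of proliferation in A549 or HCT-116 cells grown in DMEM with 10% FBS at 37 °C, 5% CO2. Taxol-resistant A549 cells were exposed for 72 h. Compounds were screened at 30 μM versus vehicle, with ≥50% inhibition counted active. Actives were then tested over a concentration range for IC50. Triplicate wells, three independent experiments, mean ± SD.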
Background: Tetrazolium assays rely on reduction of a dye to a coloured formazan, in cell work by metabolically active cells.

Assay [5] deals with A549. Kind of assay: Activation of spindle assembly checkpoint in human A549 cells assessed as mitotic index by measuring cells positive for histone H3 phosphorylation at Ser10 residue at 340 nM after 16 hrs by FITC staining based immunofluorescence assay (reference value: 3.23 +/- 0.15). Type of assay: functional.
The next assay is filed under the species Sus scrofa. Kind of assay: Inhibition of porcine tubulin polymerization at 10 uM after 60 mins by spectrometric method. The method, boiled down:
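Purified tubulin was incubated at 37 °C with compound at 5, 10 or 20 μM, with DMSO as vehicle. Polymerization was followed as the rise in absorbance at 340 nm over 60 min. Taxol (10 μM) and nocodazole (10 μM) served as controls. Three independent experiments were run.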

Assay [6] deals with A549. Kind of assay: Activation of spindle assembly checkpoint in human A549 cells assessed as mitotic index by measuring cells positive for histone H3 phosphorylation at Ser10 residue at 340 nM after 8 hrs by FITC staining based immunofluorescence assay (reference value: 3.17 +/- 0.15). The class given is functional.
For assay [7], the system named is A549. Nature of the assay: Activation of spindle assembly checkpoint in human A549 cells assessed as mitotic index by measuring cells positive for histone H3 phosphorylation at Ser10 residue at 340 nM after 4 hrs by FITC staining based immunofluorescence assay (reference value: 3.3 +/- 0.17). The class given is functional.
The test system of assay [8] is A549. Nature of the assay: Activation of spindle assembly checkpoint in human A549 cells assessed as mitotic index by measuring cells positive for histone H3 phosphorylation at Ser10 residue at 340 nM after 2 hrs by FITC staining based immunofluorescence assay (reference value: 2.67 +/- 0.21). The class given is functional.

Active and inactive are the calls of the source. The calls are words filed in the database; no cut-off is given here.

Regarding `CC(=O)O[C@H]1C(=O)[C@@]2(C)[C@H]([C@H](OC(=O)c3ccccc3)[C@]3(O)C[C@H](OC(=O)[C@H](O)[C@@H](NC(=O)c4ccccc4)c4ccccc4)C(C)=C1C3(C)C)[C@]1(OC(C)=O)CO[C@@H]1C[C@@H]2O` [PACLITAXEL], the Activity was 24.56% in the assay on A549 [1], 74.17% with A549 [2] and 5.86% with A549 [3]. Besides, the IC50 (in general, the midpoint of a concentration-inhibition curve) in the assay with A549 [4] is above 30 µM.
Turning to `COC(=O)Nc1nc2cc(C(=O)c3cccs3)ccc2[nH]1` [NOCODAZOLE], the Activity_index in the assay with A549 [5] is recorded as 57.93; in the assay on A549 [6], 28.57; with A549 [7], 14.57; with A549 [8], 9.83. The inhibition result in the assay listed under Sus scrofa was “Active”.
